Screening data deposited in PubChem by Broad Institute.
Shown are actives, neighbours in structure and some others; about 4% of the full set was active somewhere.
Statin myotox sup: suppressors of statin myotoxicity in C2C12 myotubes, primary screen, cell-based, single point, plate reader; C2C12 myotubes + simvastatin, ATP luminescence, 48 h; scaled: DMSO 0, geranylgeraniol control 100; rescue of ATP level, % at 7.49 µM; actives 0.78% (n = 330,000); AID 602340, 2012;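 active = mean ATP rescue above about 67%, or every replicate alone reaching that limit, limit read from the data, passing the limit was not always enough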;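 also: myotubes were challenged with 10 µM simvastatin during compound exposure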
FGF22 binding: binders of human FGF22 protein, primary screen, FGF22 synaptogenesis inhibitor project, biophysical, thermal shift, single point; Fibroblast growth factor 22 (Homo sapiens), Q9HCT0; recombinant FGF22 thermal shift, SYPRO orange fluorescence; percent of sucrose octasulfate shift, DMSO zero; activity (Tm shift, normalised), % at 9.99 µM; actives 1.5% (n = 340,000); AID 651658, 2012;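 active = mean Tm shift, scaled 0 neutral to 100 positive control, at about 1.3% or above, every replicate too, limit read from the data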
Target sequence (Q9HCT0 whole entry, looked up): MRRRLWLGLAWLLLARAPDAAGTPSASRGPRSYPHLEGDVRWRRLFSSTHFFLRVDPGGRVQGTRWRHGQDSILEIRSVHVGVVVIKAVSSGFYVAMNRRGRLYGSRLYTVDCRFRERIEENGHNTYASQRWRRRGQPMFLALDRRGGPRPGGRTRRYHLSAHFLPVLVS
SIRT5 block: SIRT5 desuccinylase inhibitors, primary screen, biochemical, fluorescence imaging, single point, set 5 | inhibition, % at 15 µM | Purified SirT5, succinyl-peptide AMC, trypsin-coupled fluorescence | actives 1.1% (n = 330,000); in the data active = inhibition above about 15%
E-selectin induc: E-selectin induction in HUVECs, primary screen, imaging, HUVEC, immunofluorescence imaging, single point; P16581; normalized: neutral wells 0, TNF-alpha wells 100; activation, % at 7.58 µM; actives 0.37% (n = 260,000); AID 686992, 2013;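 active = mean E-selectin-positive cell signal at least 10% of the positive control, reached in at least 60% of replicates, without over 20% cell loss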
Target sequence (P16581 whole entry, looked up): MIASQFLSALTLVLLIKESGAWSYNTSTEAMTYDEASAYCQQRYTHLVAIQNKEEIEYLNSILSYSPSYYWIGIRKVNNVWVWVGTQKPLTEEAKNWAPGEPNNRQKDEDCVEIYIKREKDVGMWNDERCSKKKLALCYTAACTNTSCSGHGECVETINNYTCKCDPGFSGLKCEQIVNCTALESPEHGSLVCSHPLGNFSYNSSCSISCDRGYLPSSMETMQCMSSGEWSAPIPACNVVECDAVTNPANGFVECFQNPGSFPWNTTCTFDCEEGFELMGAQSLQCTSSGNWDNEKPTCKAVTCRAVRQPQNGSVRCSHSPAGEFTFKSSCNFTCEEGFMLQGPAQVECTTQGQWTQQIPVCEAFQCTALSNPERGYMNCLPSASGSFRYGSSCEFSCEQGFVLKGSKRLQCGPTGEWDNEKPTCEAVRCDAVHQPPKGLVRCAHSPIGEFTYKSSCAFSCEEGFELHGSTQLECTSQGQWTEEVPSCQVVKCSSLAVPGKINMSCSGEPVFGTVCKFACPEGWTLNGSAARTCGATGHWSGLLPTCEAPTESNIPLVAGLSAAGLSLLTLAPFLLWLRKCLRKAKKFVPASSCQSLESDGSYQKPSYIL
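Assay system: HUVEC primary endothelial cells. Input: 3,000 HUVEC seeded per well. Doses: one compound dose added by pin transfer. Read-out basis: % PE-positive cells. Benchmarks: TNF-alpha high, DMSO low. Detection: immunofluorescence imaging. Buffer or medium: EGM-2, gelatin.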
Ecoli rRNA inh: reduced GFP signal of wild-type E. coli, primary screen, bacterial rRNA inhibitor project, GFP/RFP fluorescence, OD600, single point. E. coli WT GFP vs humanized-ribosome RFP mutants, 24 h; active compounds read low; DMSO median 0, no signal -100. GFP signal change (wild-type ribosome), % (concentration not given with the values). actives 1.6% (n = 350,000);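 active = significant combined selectivity score with lowered wild-type GFP, culture density cut under 30%, mutant RFP and density less affected; inactive = any of these conditions unmet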
FN deposit inh: inhibitors of fibronectin matrix deposition, primary screen, AH1F cells, Alexa488-fibronectin fluorescence, plate reader. actives 0.086% (n = 350,000). AH1F fibroblasts, overnight. inhibition, % at 12.6 µM. AID 743247, 2014;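 active = mean inhibition across replicates of 30% or more, regardless of how many single replicates reach that level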
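Material – AH1F fibroblast monolayer, labelled fibronectin deposition · Reagent – labelled fibronectin 24 nM · Timing – 1 h adhesion, overnight exposure · Measured by – fluorescence at 485 nm excitation, 525 nm emission · Read-out – inhibition of fibronectin deposition signal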
Of the large screens only hits and unclear results are named; the others gave an inactive call.

Cc1ccc(C2CC2c2n[nH]c(=S)n2-c2ccc(C)cc2)cc1 (centres undefined)	Statin myotox sup 118 (no result: E-selectin induc, FN deposit inh)
Cc1cc(C)c2nc(NNC(=O)c3cc(=O)c4ccccc4o3)sc2c1	Ecoli rRNA inh -27 (no result: SIRT5 block)
O=C(OCCc1cc2ccccc2c(=O)o1)c1ccc(F)cc1	SIRT5 block 33
CO[C@H]1CN(C)C(=O)c2cc(NC(=O)C3CCCC3)ccc2OC[C@@H](C)N(CC2CC2)C[C@@H]1C	none
CCOc1cc(C(=O)Nc2cccc3ncccc23)cc(OCC)c1OCC	Statin myotox sup 107 (no result: E-selectin induc, FN deposit inh)
Cn1cc(/C=C/C(=O)N2CCCC(C(=O)c3cccc(C(F)(F)F)c3)C2)cn1 (centres undefined)	Ecoli rRNA inh -29 (no result: E-selectin induc)
Clc1ccc(SCc2cn3ccccc3n2)cc1	SIRT5 block 58.0, Ecoli rRNA inh -27.8 (no result: Statin myotox sup, E-selectin induc)
COc1ccccc1OCC(=O)N/N=C1/C=C(C)CC1	FGF22 binding 43.2 (no result: Statin myotox sup, E-selectin induc)
C[C@H](CO)N1C[C@H](C)[C@H](CN(C)C(=O)CCCN(C)C)OCCCC[C@H](C)Oc2ccc(NS(=O)(=O)c3ccccc3)cc2C1=O	none (no result: Statin myotox sup)
CN(C[C@H]1N[C@@H](CO)[C@H]1c1ccc(C2=CCCC2)cc1)S(C)(=O)=O	none
C[C@H]1CCCCO[C@H](CN(C)Cc2ccc(C(F)(F)F)cc2)[C@@H](C)CN([C@@H](C)CO)C(=O)c2cc(NS(=O)(=O)c3ccc(Cl)cc3)ccc2O1	SIRT5 block 19.1 (no result: Statin myotox sup)
Cc1c(C)c2ccc(OCC(=O)NC3CCN(Cc4ccccc4)CC3)cc2oc1=O	none (no result: E-selectin induc)
O=C(OCn1ncc(Cl)c(Cl)c1=O)c1ccc(C(F)(F)F)cc1	none (no result: FGF22 binding, E-selectin induc, FN deposit inh)
Cc1noc(C)c1S(=O)(=O)Nc1ccc2c(c1)C(=O)N([C@@H](C)CO)C[C@H](C)[C@@H](CN(C)C(=O)Nc1ccc3c(c1)OCO3)OCCCC[C@H](C)O2	none (no result: Statin myotox sup, FN deposit inh)
Cc1ccc(S(=O)(=O)Nc2ccc3c(c2)CC(=O)N([C@H](C)CO)C[C@H](C)[C@@H](CN(C)Cc2ccc(Oc4ccccc4)cc2)O3)cc1	none (no result: FN deposit inh)
CCCN(C)C[C@@H]1OCc2cnnn2CCCC(=O)N([C@@H](C)CO)C[C@@H]1C	none
CCCNC(=O)N1C[C@H](O)COC[C@H]2O[C@H](CC(=O)N3CCC(Cc4ccccc4)CC3)CC[C@@H]21	none
COc1ccc(NC(=O)N(C)C[C@@H]2Oc3ncc(-c4ccccc4)cc3C(=O)N([C@H](C)CO)C[C@@H]2C)cc1	none (no result: FGF22 binding, SIRT5 block)
O=C1NC(Cc2ccc(O)cc2)c2nc3ccc(Br)cc3c(=O)n2-c2ncccc21 (centres undefined)	Ecoli rRNA inh -21
C[C@@H]1CCCCO[C@H](CN(C)CC2CCCCC2)[C@H](C)CN([C@H](C)CO)C(=O)c2cc(NC(=O)Nc3ccc(C(F)(F)F)cc3)ccc2O1	SIRT5 block 100.0 (no result: Statin myotox sup, E-selectin induc)
CCCCOc1ccc(C(=O)Oc2cc(C)[nH]c(=O)c2[N+](=O)[O-])cc1	none (no result: E-selectin induc)
CCCCN(CCNP(=O)(OCC)OCC)CP(=O)(OCC)OCC	Statin myotox sup 72 (no result: FGF22 binding, SIRT5 block, E-selectin induc, Ecoli rRNA inh, FN deposit inh)
O=C(N/N=C/c1ccc[nH]1)c1ccccc1OCc1ccc(F)cc1	SIRT5 block 22
O=C(Cn1cnc([N+](=O)[O-])n1)N/N=C/c1ccc2ccccc2c1	FGF22 binding 43.7 (no result: Statin myotox sup, E-selectin induc)
O=C(/C=C/c1ccc([N+](=O)[O-])cc1)NNC(=O)C1CC1	none
COc1ccccc1OCC(=O)NNC(=O)CCCC(=O)NNC(=O)COc1ccccc1OC	none
CCCc1cc(=O)n2[nH]c(C(F)(F)F)nc2n1	FGF22 binding 43.0 (no result: E-selectin induc)
COc1ccc(NC(=S)N2CCN(Cc3ccccc3)CC2)cc1	SIRT5 block 94 (no result: Statin myotox sup, E-selectin induc)
CC(N=Cc1cc([N+](=O)[O-])ccc1O)c1ccccc1 (centres undefined)	FGF22 binding 44
Cc1noc(C)c1NC(=O)Nc1cccc2c1O[C@@H](CN(C)C(=O)Nc1ccc3c(c1)OCO3)[C@H](C)CN([C@H](C)CO)C2=O	none
COc1ccc(NC(=O)Nc2ccc3c(c2)C(=O)N([C@H](C)CO)C[C@H](C)[C@H](CN(C)C(=O)Nc2ccc(F)cc2)O3)cc1	none (no result: FN deposit inh)
Cc1nc(N2CCN(c3ccccc3)CC2)nc2c1C(=O)CC(C)C2 (centres undefined)	Ecoli rRNA inh -33 (no result: FGF22 binding, E-selectin induc)
COc1ccc(S(=O)(=O)N(C)C[C@H]2Oc3c(NC(=O)CCCCCC(=O)Nc4ccccc4N)cccc3C(=O)N([C@@H](C)CO)C[C@@H]2C)cc1	none (no result: Statin myotox sup, FN deposit inh)
C[C@@H]1CN([C@@H](C)CO)C(=O)c2cccc(NC(=O)c3nc4ccccc4s3)c2O[C@H]1CN(C)S(=O)(=O)c1ccc(F)cc1	none (no result: FN deposit inh)
Cc1onc(-c2ccncc2)c1C(=O)O	Statin myotox sup 106 (no result: FGF22 binding, SIRT5 block, E-selectin induc, Ecoli rRNA inh, FN deposit inh)
O=C(C1CCCCC1)N1CC(=O)N2[C@@H](CO)[C@@H](c3ccc(Br)cc3)[C@@H]2C1	none (no result: Statin myotox sup, FGF22 binding)
O=C(NCC1CCCCC1)[C@@H]1[C@@H](CO)[C@@H]2Cn3c(ccc(C4=CCCC4)c3=O)[C@H]1N2	none (no result: FGF22 binding, FN deposit inh)
CC(C)(C)c1ccc(-c2nc(C#N)c(NCCCn3ccnc3)o2)cc1	none (no result: E-selectin induc)
CSc1nc2ccc(NC(=O)C3=NNC(=O)CC3)cc2s1	FGF22 binding 43 (no result: Statin myotox sup, E-selectin induc)
COc1ccccc1C(=O)N/C(=C\c1ccc(Br)cc1)C(=O)N1CCCC1	Ecoli rRNA inh -40 (no result: Statin myotox sup, E-selectin induc)
O=C(C1CCCC1)N1CC2(C1)[C@H](c1ccccc1)[C@H](CO)N2Cc1nccs1	SIRT5 block 18 (no result: Statin myotox sup, FGF22 binding)
COC(=O)[C@H]1[C@H](CO)[C@H]2Cn3c(ccc(C4=CCCC4)c3=O)[C@H]2N1C(=O)C1CC1	none (no result: FN deposit inh)
C[C@H]1CN([C@@H](C)CO)S(=O)(=O)c2ccc(C#CC(C)(C)O)cc2O[C@H]1CN(C)Cc1ccc(-c2ccccc2)cc1	SIRT5 block 23
N/C(=N\OC(=O)COc1cc(Cl)c(Cl)cc1Cl)c1ccncc1	FGF22 binding 43, E-selectin induc 74 (no result: Statin myotox sup)
COc1ccc(CN(C)C[C@@H]2Oc3ccc(NC(=O)C4CC4)cc3C(=O)N([C@H](C)CO)C[C@H]2C)cc1	none
CNC[C@H]1OCCCC[C@@H](C)Oc2ccc(N(C)C)cc2C(=O)N([C@H](C)CO)C[C@H]1C	SIRT5 block 15 (no result: FN deposit inh)
CC(C)(C)[S@](=O)N1Cc2cc(C(=O)NCc3ccccc3F)nc(-c3cccc(-c4ccncc4)c3)c2[C@@H]1CCO	none
